Measurements reported in publication PMC12034384 (ImmunoHorizons, 2025).

Assays:
Jurkat = experiment: Cytotoxicity of peptides; type: cell-based, human; conditions: Fig. S1; concentrations up to 100 μM
[1] = cited from earlier work
murine CD4+ T cells = experiment: IL-2 production of murine CD4+ T cells after anti-CD3/anti-CD28, ELISA; type: cell-based; conditions: 30 min preincubation, anti-CD3/anti-CD28 48 h, n = 4
Procedure, shortened: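 CD4⁺ T cells were purified from mouse spleen with a CD4⁺ isolation kit and cultured in RPMI 1640, 10% FBS, 50 μM 2-mercaptoethanol. After 30 min preincubation with test or control peptide, cells were stimulated 48 h on immobilized anti-mouse CD3 (145-2C11, 3 μg/ml) plus anti-CD28 (PV-1, 1 μg/ml). Mouse IL-2 in supernatant was measured by ELISA. Mean ± SEM, n = 4 independent experiments, Sidak's test.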

STAP-1–ITK interaction = experiment: Coimmunoprecipitation, STAP-1–ITK interaction; type: binding, human; conditions: Fig. 2G
murine B cells = experiment: IgM-mediated IL-6 and IL-10 production in murine B cells; type: cell-based; conditions: compared with iCont-treated B cells
EAE mice = experiment: Experimental autoimmune encephalomyelitis; type: in vivo, C57BL/6 mice
mice = experiment: Tolerability in treated mice; type: in vivo; conditions: within the effective concentration range; data not shown
Jurkat cells = experiment: IL-2 production after anti-CD3/anti-CD28 stimulation, ELISA; type: cell-based, human; conditions: 30 min preincubation, immobilized anti-CD3 (3 μg/ml)/anti-CD28 (1 μg/ml) 48 h, n = 4
Procedure, shortened: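 Jurkat cells were kept in RPMI 1640 with 10% FBS and 50 μM 2-mercaptoethanol. They were preincubated 30 min with test peptide or control peptide, then stimulated 48 h on immobilized anti-human CD3 (OKT3, 3 μg/ml) plus anti-CD28 (CD28.8, 1 μg/ml). Human IL-2 in supernatant was measured by ELISA. Mean ± SEM of 4 independent experiments, Sidak's test.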

EL-4 cells = experiment: Spontaneous proliferation of EL-4 cells; type: cell-based, murine; conditions: 30 min preincubation, WST-8, n = 3
Procedure, shortened: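 Murine EL-4 T lymphoma cells were grown in RPMI 1640 with 10% FBS and 50 μM 2-mercaptoethanol without stimulation. They were preincubated 30 min with test or control peptide, and spontaneous proliferation was read with WST-8 reagent. Mean ± SEM of 3 independent experiments; Sidak's multiple comparisons.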

[2] = system: Ramos human B lymphoma cells; experiment: Spontaneous proliferation of Ramos cells; type: cell-based
[3] = system: HeLa human epithelial-like cells; experiment: Spontaneous proliferation of HeLa cells; type: cell-based
[4] = EAE mice, 40 µg/mouse i.v., vs iCont, n = 5
[5] = EAE mice, day 14 after MOG immunization, vs iCont, n = 10 to 12
[6] = EAE mice, day 14 after MOG immunization, vs iCont, n = 10 to 14

RRRRRRRRGGDLTCLTEQNSTEKNCAKFTL [N73-92]
cytotoxicity (Jurkat): high cytotoxicity at the concentration of 100 μM

RRRRRRRRGGEYEHYWTELRGTTLFFYTD [N41-59]
cytotoxicity (Jurkat): did not show significant cytotoxicity up to the concentration of 100 μM

RRRRRRRRGGPLYFEGFLLIKRSGYREYE [N26-43]
cytotoxicity (Jurkat): high cytotoxicity from the concentration of 3 μM

RRRRRRRRGGRRIFQERLKITALPLYFEGF [N12-31]
cytotoxicity (Jurkat): high cytotoxicity from the concentration of 3 μM

RRRRRRRRGGTDKKSIIYVDKLDIVDLTCL [N58-77]
cytotoxicity (Jurkat): high cytotoxicity from the concentration of 3 μM

RRRRRRRRGGTTLFF [iSP1]
stability of cell-penetrating R8 sequence in vivo [1]: unstable and easy to dissociate in vivo
IL-2 production upon TCR stimulation (murine CD4+ T cells): inhibited in CD4^+ T cells
STAP-1–ITK interaction (STAP-1–ITK interaction): suppressed
IgM-mediated IL-6 production (murine B cells): no inhibition
IgM-mediated IL-10 production (murine B cells): no inhibition
area under the curve of EAE clinical score (EAE mice; 40 µg/mouse i.v. every other day, days 8–20, vs iCont, n = 20): significantly lower
demyelination in spinal cord (Luxol Fast Blue staining) (EAE mice; [4]): suppressed
immune cell infiltration in spinal cord (H&E staining) (EAE mice; [4]): suppressed
frequency of Th1 cells (IFN-γ expressing) among CD4+ cells in CNS (EAE mice; [5]): significantly lower
frequency of Th17 cells (IL-17 expressing) among CD4+ cells in CNS (EAE mice; [5]): significantly lower
absolute number of Th1 cells (IFN-γ expressing CD4+ T cells) in CNS (EAE mice; [6]): significantly lower
absolute number of Th17 cells (IL-17 expressing CD4+ T cells) in CNS (EAE mice; [6]): significantly lower
abnormal phenotypes in treated mice (mice): did not show any abnormal phenotypes
IL-2 production following TCR stimulation (Jurkat cells): suppressed by iSP1 treatment in a concentration-dependent manner
spontaneous cell proliferation (EL-4 cells): exhibited suppressed cell proliferation
spontaneous proliferation [2]: did not inhibit
spontaneous proliferation [3]: did not inhibit
